# From ChEMBL document CHEMBL4428118, “Optimization of pyrimidinol antioxidants as mitochondrial protective agents: ATP production and metabolic stability” (Bioorg Med Chem, 2016)
# Active and inactive are the calls of the source. No cut-off for these calls is given here.
# Key:
# GM15850 [1] = assay: Antioxidant activity in FRDA patient derived lymphocyte GM15850 assessed as inhibition of DEM-induced lipid peroxidation at 0.1 to 1 uM pre-incubated for 16 hrs followed by DEM addition for 120 mins by C11-BODIPY581/591 probe based flow cytometry relative to control; type: functional, cell-based; settings: Homo sapiens
# In short: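 Cells seeded at 5 × 10^5 cells/mL in RPMI-1640 with 15% fetal calf serum and 2 mM glutamine. Compounds added 16 h at 37 °C, 5% CO2. Then 1 μM C11-BODIPY581/591 in phenol red-free medium, 30 min in the dark. 5 mM DEM for 120 min, PBS wash, FL1-H read (488 nm excitation). 10,000 events. Green median fluorescence reported as % of DEM-treated control, n = 3.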
# GM15850 [2] = assay: Antioxidant activity in FRDA patient derived lymphocyte GM15850 assessed as suppression of DEM-induced intracellular ROS levels at 100 nM pre-incubated for 16 hrs followed by DEM addition for 80 mins by DCFH-DA probe based flow cytometry; type: functional, cell-based; settings: Homo sapiens
# In short: (§1)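 Cells (5 × 10^5) pretreated with compound 16 h at 37 °C, then 5 mM DEM for 80 min. Washed, then 10 μM DCFH-DA in PBS with 20 mM glucose for 25 min at 37 °C in the dark. DCF read on FL1-H, 10,000 events. Median fluorescence given as % of DEM-treated control. Duplicates, three independent runs.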
# GM15850 [3] = assay: Inhibition of DEM-induced collapse of mitochondrial membrane potential in FRDA patient derived lymphocyte GM15850 assessed as intact mitochondrial membrane potential at 100 nM pre-incubated for 16 hrs followed by DEM addition for 120 mins by TMRM dye based flow cytometry (reference value: 91.3 %); type: functional, Homo sapiens; design: scale not given: the % may be the effect or the level left
# In short: (§2)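 Cells (5 × 10^5) pretreated with or without compound for 16 h, then 5 mM DEM for 120 min. Stained with 250 nM TMRM in PBS with 20 mM glucose, 15 min at 37 °C in the dark. FL2-H read, 10,000 events, % cells with high TMRM uptake (intact potential). FCCP as uncoupler control. Means ± SEM of independent experiments run in duplicate.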
# GM15850 [4] = assay: Inhibition of DEM-induced collapse of mitochondrial membrane potential in FRDA patient derived lymphocyte GM15850 assessed as intact mitochondrial membrane potential at 1000 nM pre-incubated for 16 hrs followed by DEM addition for 120 mins by TMRM dye based flow cytometry (reference value: 91.3 %); type: functional, Homo sapiens; design: scale not given: the % may be the effect or the level left; in short: as §2
# GM15850 [5] = assay: Inhibition of DEM-induced collapse of mitochondrial membrane potential in FRDA patient derived lymphocyte GM15850 assessed as intact mitochondrial membrane potential at 2500 nM pre-incubated for 16 hrs followed by DEM addition for 120 mins by TMRM dye based flow cytometry (reference value: 91.3 %); type: functional, Homo sapiens; design: scale not given: the % may be the effect or the level left; in short: as §2
# GM15850 [6] = assay: Inhibition of DEM-induced collapse of mitochondrial membrane potential in FRDA patient derived lymphocyte GM15850 assessed as intact mitochondrial membrane potential pre-incubated for 16 hrs followed by DEM addition for 120 mins by TMRM dye based flow cytometry; type: functional, cell-based; settings: Homo sapiens; in short: as §2
# GM15850 [7] = assay: Effect on mitochondrial membrane potential in FRDA patient derived lymphocyte GM15850 incubated for 16 hrs by TMRM dye based flow cytometry; type: cell-based; settings: human, gm15850, 16 h
# GM15850 [8] = assay: Increase in total intracellular ATP levels in FRDA patient derived lymphocyte GM15850 grown in galactose medium at 1 uM after 48 hrs by luciferin-luciferase reaction based bioluminescence assay relative to control; type: functional, Homo sapiens
# In short: (§3)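 Cells at 2 × 10^5 cells/mL in glucose-free RPMI with 25 mM galactose, 10% dialyzed FBS and 2 mM glutamine. Compound exposure 48 h at 37 °C, 5% CO2. Total ATP read by luciferin-luciferase bioluminescence. Expressed as % of untreated control, mean of at least three independent runs; Student's t-test, p ≤ 0.05 versus vehicle.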
# GM15850 [9] = assay: Increase in total intracellular ATP levels in FRDA patient derived lymphocyte GM15850 grown in galactose medium at 5 uM after 48 hrs by luciferin-luciferase reaction based bioluminescence assay relative to control; type: functional, Homo sapiens; in short: as §3
# GM15850 [10] = assay: Increase in total intracellular ATP levels in FRDA patient derived lymphocyte GM15850 grown in galactose medium at 20 uM after 48 hrs by luciferin-luciferase reaction based bioluminescence assay relative to control; type: functional, Homo sapiens; in short: as §3
# GM15850 [11] = assay: Cytoprotective activity against DEM induced oxidative stress in FRDA patient derived lymphocyte GM15850 assessed as cell viability at 0.5 uM pre-incubated for 16 hrs followed by DEM addition for 6 hrs by calcein AM/EthD-1 staining based flow cytometry; type: functional; settings: Homo sapiens
# In short: (§4)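 Seeding 5 × 10^5 cells/mL, compound for 16 h at 37 °C, then 5 mM DEM for 6 h. Cells washed, resuspended in PBS with 25 mM galactose. Stained with 0.1 μM calcein AM and 0.1 μM EthD-1, 15 min at 37 °C in the dark. FL1-H/FL2-H read, 10,000 events. Viability relative to DMSO vehicle control.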
# GM15850 [12] = assay: Cytoprotective activity against DEM induced oxidative stress in FRDA patient derived lymphocyte GM15850 assessed as cell viability at 0.1 uM pre-incubated for 16 hrs followed by DEM addition for 6 hrs by calcein AM/EthD-1 staining based flow cytometry; type: functional; settings: Homo sapiens; in short: as §4
# [13] = Stability in bovine liver microsomes assessed as drug recovery at 25 uM after 30 mins in presence of beta-NADPH by HPLC analysis; type: ADME, Bos taurus, Microsome; settings: cattle, read-out: Drug recovery
# In short: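 Freshly prepared bovine liver microsomes at 1 mg/mL protein in 50 mM phosphate buffer pH 7.4 with 5 mM MgCl2. Compound at 25 μM final, reaction started with 1 mM β-NADPH, 30 min at 37 °C, stopped with propanol. Control was deactivated microsomes without NADPH. Reversed-phase HPLC with fluorene internal standard. Reported as % remaining versus control, quadruplicate.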
# GM15850 [14] = assay: Antioxidant activity in FRDA patient derived lymphocyte GM15850 assessed as suppression of DEM-induced intracellular ROS levels at 2.5 uM pre-incubated for 16 hrs followed by DEM addition for 80 mins by DCFH-DA probe based flow cytometry; type: functional, cell-based; settings: Homo sapiens; in short: as §1
# GM15850 [15] = assay: Antioxidant activity in FRDA patient derived lymphocyte GM15850 assessed as suppression of DEM-induced intracellular ROS levels pre-incubated for 16 hrs followed by DEM addition for 80 mins by DCFH-DA probe based flow cytometry; type: functional, cell-based; settings: Homo sapiens; in short: as §1
# GM15850 [16] = assay: Increase in total intracellular ATP levels in FRDA patient derived lymphocyte GM15850 grown in galactose medium after 48 hrs by luciferin-luciferase reaction based bioluminescence assay; type: functional, cell-based; settings: Homo sapiens; in short: as §3
"remaining at 0.5 h, 25 µM [13]",Activity (GM15850 [16]),SMILES,Activity (GM15850 [1]),Activity (GM15850 [2]),Activity (GM15850 [3]),Activity (GM15850 [4]),Activity (GM15850 [5]),Activity (GM15850 [6]),Activity (GM15850 [7]),Activity (GM15850 [8]),Activity (GM15850 [9]),Activity (GM15850 [10]),Activity (GM15850 [11]),Activity (GM15850 [12]),Activity (GM15850 [14]),Activity (GM15850 [15])
58%,–,CCCCCCCCCCCCCCCCc1nc(N2CCC2)nc(OC)c1O,Active,Active,90.5%,88.8%,86.8%,Dose-dependent effect,Non-Toxic,102%,109%,74%,Active,inactive,–,–
54%,–,CCCCCCCCCCCCCCCCc1nc(N2CCC2)nc(OCC)c1O,Active,Active,88.9%,87.6%,88%,Dose-dependent effect,Non-Toxic,100%,108%,96%,Active,inactive,–,–
76%,–,CCCCCCCCCCCCCCCCc1nc(N2CCC2)nc(OC(C)C)c1O,Active,Active,91.5%,90.4%,87.5%,Dose-dependent effect,Non-Toxic,106%,109%,95%,Active,inactive,–,–
57%,–,CCCCCCCCCCCCCCCCc1nc(N2CCC2)nc(C)c1O,Active,Active,91.1%,86.5%,83.3%,Dose-dependent effect,Non-Toxic,109%,98%,60%,Active,inactive,–,–

# The remaining lines, values behind:
SMILES,"remaining at 0.5 h, 25 µM [13]",Activity (GM15850 [16]),Activity (GM15850 [1]),Activity (GM15850 [2]),Activity (GM15850 [3]),Activity (GM15850 [4]),Activity (GM15850 [5]),Activity (GM15850 [6]),Activity (GM15850 [7]),Activity (GM15850 [8]),Activity (GM15850 [9]),Activity (GM15850 [10]),Activity (GM15850 [11]),Activity (GM15850 [12]),Activity (GM15850 [14]),Activity (GM15850 [15])
CCCCCCCCCCCCCCCCc1nc(N2CCCC2)nc(OC2CCC2)c1O,72%,–,inactive,inactive,42.5%,52.3%,70.4%,Dose-dependent effect,Non-Toxic,98%,107%,102%,inactive,inactive,Active,Dose-dependent effect
CCCCCCCCCCCCCCCCc1nc(N2CCCCC2)nc(OC2CCC2)c1O,72%,–,inactive,inactive,7.8%,32.4%,62.3%,Dose-dependent effect,Non-Toxic,99%,106%,100%,inactive,inactive,Active,Dose-dependent effect
CCCCCCCCCCCCCCCCc1nc(N(C)C)nc(OC)c1O,46%,–,Active,Active,92%,88.3%,85.8%,Dose-dependent effect,Non-Toxic,115%,107%,88%,–,inactive,–,–
CCCCCCCCCCCCCCCCc1nc(N2CCC2)nc(OC2CCC2)c1O,65%,–,inactive,inactive,55%,66.6%,83.4%,Dose-dependent effect,Non-Toxic,98%,112%,103%,inactive,inactive,Active,Dose-dependent effect
CCCCCCCCCCCCCCCOc1nc(N2CCC2)nc(C)c1O,62%,Dose-dependent effect,Active,Active,88.9%,82.7%,77.2%,Dose-dependent effect,Non-Toxic,96%,68%,11%,Active,inactive,–,–
